Data set [1] deals with A549. The data set can be described thus: Cytotoxicity against human A549 cells by sulforhodamine B assay. In kind it is functional, cell-based.
For data set [2], the system named is SK-OV-3. The data set can be described thus: Cytotoxicity against human SKOV3 cells by sulforhodamine B assay. The data set is classed as functional, cell-based.
Data set [3] deals with SK-MEL-2. The data set can be described thus: Cytotoxicity against human SK-MEL-2 cells by sulforhodamine B assay. In kind it is functional, cell-based. Background: The SRB assay estimates cell density from bound dye.
The subject of data set [4] is HUVEC. The data set can be described thus: Cytotoxicity against HUVEC by sulforhodamine B assay. In kind it is cell-based. As to conditions: Homo sapiens.
In data set [5] the test system is BV-2. The data set can be described thus: Anti-neuroinflammatory activity in mouse BV2 cells assessed as inhibition of LPS-induced NO production pretreated for 30 mins before LPS-stimulation measured after 24 hrs by Griess reaction. In kind it is functional, cell-based. The essentials: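 Murine BV-2 microglia activated with LPS; NO output was estimated from nitrite, its soluble oxidation product, measured in the culture medium with the Griess reaction. The value is the IC50 for lowering that nitrite.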
Background: Griess reagent forms a coloured azo dye with nitrite.

The nature of data set [6]: Cytotoxicity against LPS-stimulated mouse BV2 cells assessed as cell viability after 24 hrs by MTT assay relative to control. In kind it is cell-based, BV-2. As to conditions: read-out: Activity. For orientation: Formazan colour is commonly taken as a measure of viable cells.
In data set [7] the test system is HUVEC. The data set can be described thus: Selectivity index, ratio of IC50 for HUVEC to IC50 for human SKMEL2 cells.

Molecules are shown by their SMILES.

In general, IC50 refers to the midpoint of a concentration-inhibition curve. For `C/C=C\c1ccc(O[C@H](C)[C@H](OC(C)=O)c2ccc(OC)c(OC)c2)c(OC)c1` [LIGRAMINOL C], the IC50 in data set [1] was 9.54 µM; in data set [2] it was over 10 µM; in data set [3] it was over 10 µM; in data set [4] it was 25.9 µM; in data set [5], 16.2 µM. Besides, the viability at 24 h in data set [6] is 90.5%.

With `COc1ccc([C@H]2O[C@H](c3cc(OC)c(OC)c(OC)c3)[C@@H](C)[C@H]2C)cc1OC` [LIGRAMINOL A], the IC50 in data set [1] is 6.92 µM; in data set [2] it was 9.44 µM; in data set [3], 4.53 µM; in data set [4], 27.2 µM; in data set [5], 21.5 µM. In data set [7], the “Ratio IC50” value amounted to 6. Also, the viability at 24 h in data set [6] was 88.6%.

For `COc1cc(C[C@H](CO)Oc2ccc(CCCO)cc2OC)ccc1O` [LIGRAMINOL E], the IC50 in data set [1] is over 10 µM; in data set [2], over 10 µM; in data set [3], over 10 µM; in data set [5], over 200 µM. In addition, in data set [6], the viability at 24 h turned out to be 97.1%.

`COc1ccc(C[C@@H](CO)Oc2ccc(CCCO)cc2OC)cc1OC` [LIGRAMINOL D]: the IC50 is 8.28 µM in data set [1]; over 10 µM in data set [2]; over 10 µM in data set [3]; 22.6 µM in data set [4]; 18.4 µM in data set [5]. Further, the viability at 24 h in data set [6] was determined as 98.4%.

Turning to `COc1ccc([C@H]2O[C@H](c3ccc(OC)c(OC)c3)[C@@H](C)[C@H]2C)cc1OC` [GANSCHISANDRINE], the IC50 in data set [1] is over 10 µM; in data set [2], over 10 µM; in data set [3], over 10 µM; in data set [5], 76 µM. For the same molecule, in data set [6], the viability at 24 h turned out to be 104%.

As for `C/C=C/c1cc(OC)c(O[C@H](C)[C@H](O)c2ccc(OC)c(OC)c2)c(OC)c1`, the IC50 is over 10 µM in data set [1], over 10 µM in data set [2], over 10 µM in data set [3] and 176 µM in data set [5]. Also, the viability at 24 h in data set [6] came out at 102%.

Consider `C/C=C/c1cc(OC)c(O[C@H](C)[C@H](O)c2cc(OC)c(OC)c(OC)c2)c(OC)c1`, for which the concentration for half-maximal inhibition (IC50) in data set [1] is over 10 µM; in data set [2] it was over 10 µM; in data set [3] it was over 10 µM; in data set [5], over 200 µM. Further, the viability at 24 h in data set [6] came out at 101%.

On to `COc1ccc([C@H]2O[C@H](c3cc(OC)c(OC)c(OC)c3)[C@@H](C)[C@@H]2C)cc1OC`, for which the IC50 in data set [1] was over 10 µM; in data set [2] it was over 10 µM; in data set [3], over 10 µM; in data set [5], 125 µM. For the same molecule, the viability at 24 h in data set [6] came out at 87.3%.

With `COc1cc([C@@H](O)[C@@H](CO)Oc2ccc(CCCO)cc2OC)ccc1O`, the IC50 was over 10 µM in data set [1], over 10 µM in data set [2], over 10 µM in data set [3] and 52 µM in data set [5]. In addition, the viability at 24 h in data set [6] was 97.5%.

With `CNC(=N)NCCC[C@H](N)C(=O)O` [TILARGININE], in data set [5], the IC50 was found to be 15.4 µM. The viability at 24 h in data set [6] amounted to 98.7%.

For `COc1cc([C@@H]2c3cc4c(cc3[C@@H](O[C@@H]3O[C@@H]5CO[C@@H](C)O[C@H]5[C@H](O)[C@H]3O)[C@H]3COC(=O)[C@H]23)OCO4)cc(OC)c1O` [ETOPOSIDE], the IC50 in data set [1] is 0.44 µM; in data set [2], 1.31 µM; in data set [3], 0.41 µM; in data set [4], 1.86 µM.

With `COc1ccc([C@H]2O[C@@H](c3ccc(OC)c(OC)c3)[C@H](C)[C@H]2C)cc1OC` [VERAGUENSIN], the IC50 in data set [1] is over 10 µM; in data set [2], over 10 µM; in data set [3], over 10 µM; in data set [5] it was 48.4 µM. Further, the viability at 24 h in data set [6] was 104%.

With `COc1cc([C@@H]2O[C@@H](c3cc(OC)c(O)c(OC)c3)[C@H](CO[C@@H]3O[C@H](CO)[C@@H](O)[C@H](O)[C@H]3O)[C@H]2CO)cc(OC)c1O` [LIGRAMINOL B], the IC50 was over 10 µM in data set [1], over 10 µM in data set [2], over 10 µM in data set [3] and 23 µM in data set [5]. For the same molecule, in data set [6], the viability at 24 h worked out at 84.4%.

On to `COc1cc([C@H](O)[C@H](CO)Oc2ccc(CCCO)cc2OC)ccc1O`, for which the IC50 was over 10 µM in data set [1], over 10 µM in data set [2], over 10 µM in data set [3] and 53 µM in data set [5]. Further, the viability at 24 h in data set [6] stood at 96.7%.
